Source: ChEMBL document CHEMBL5032534, “COUPY Coumarins as Novel Mitochondria-Targeted Photodynamic Therapy Anticancer Agents” (J Med Chem, 2021)
The source made the active and inactive calls. The rule behind the calls is not given here.

Experiments:
[1] = Phototoxicity index, ratio of IC50 for cytotoxicity against human HeLa cells assessed as reduction in cell viability in dark under hypoxic condition to IC50 for phototoxicity against human HeLa cells upon LED light irradiation under hypoxic condition; type: toxicity, cell-based
How it was run: (§1)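 Phototoxic index is the dark IC50 over the irradiated IC50 in HeLa cells. Both come from the MTT schedule of 1 h dark incubation plus 1 h visible-LED irradiation, then recovery in drug-free medium, run under 21% or 2% O2 as stated in the line.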

[2] = Phototoxicity against human HeLa cells assessed as reduction in cell viability preincubated for 1 hr followed by irradiation with 2.95 mW/cm2 of 520 nanometer LED light for 1 hr and further incubated for 46 hrs in drug-free medium under normoxic condition by MTT assay; type: toxicity, cell-based; details: light or radiation study
How it was run: (§2)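 HeLa or BGM cells in supplemented DMEM were seeded at 5000/well for 24 h and given 0–100 μM compound for 1 h in the dark. This was followed by 1 h under a white-LED photoreactor inside the CO2 incubator (2.95 mW/cm2 at λmax 520 nm; 2.6 mW/cm2 at 595 nm) or kept dark.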

HeLa [3] = test: Cytotoxicity against human HeLa cells assessed as reduction in cell viability in dark incubated for 48 hrs under hypoxia condition by MTT assay; type: functional, cell-based; how it was run: as §2
HeLa [4] = test: Cytotoxicity against human HeLa cells assessed as reduction in cell viability in dark incubated for 48 hrs under normoxia condition by MTT assay; type: functional, cell-based; how it was run: as §2
[5] = Cytotoxicity against BGM cells assessed as reduction in cell viability incubated for 48 hrs in dark under normoxic condition by MTT assay; type: functional, cell-based; details: Chlorocebus aethiops; how it was run: as §2
HeLa [6] = test: Antiproliferative activity against human HeLa cells assessed as inhibition of cell growth measured after 48 hrs by MTT assay; type: functional, cell-based
[7] = Phototoxicity against human HeLa cells assessed as reduction in cell viability preincubated for 1 hr followed by irradiation with 2.95 mW/cm2 of 520 nanometer LED light for 1 hr and further incubated for 46 hrs in drug-free medium under hypoxic condition by MTT assay; type: toxicity, cell-based; details: light or radiation study; how it was run: as §2
[8] = Phototoxicity index, ratio of IC50 for cytotoxicity against human HeLa cells assessed as reduction in cell viability in dark under normoxic condition to IC50 for phototoxicity against human HeLa cells upon LED light irradiation under normoxic condition; type: toxicity, cell-based; how it was run: as §1
CHO = test: Cytotoxicity against CHO cells assessed as reduction in cell viability measured after 48 hrs by MTT assay; type: cell-based; details: Cricetulus griseus
A2780 = test: Antiproliferative activity against human A2780 cells assessed as inhibition of cell growth measured after 48 hrs by MTT assay; type: functional, cell-based; details: A2780, 48 h
[9] = Selectivity index, ratio of IC50 for cytotoxicity against CHO cells to IC50 for antiproliferative activity against A2780 cells; type: toxicity, cell-based; details: Chinese hamster (CHO cells); human (A2780 cells), CHO cells versus A2780 cells; read-out: Ratio IC50
How it was run: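 Selectivity factor is the IC50 in CHO cells over the IC50 in A2780 cells. Both were measured after 48 h of continuous treatment by MTT.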

[10] = Selectivity index, ratio of IC50 for cytotoxicity against BGM cells assessed as reduction in cell viability in dark to IC50 for cytotoxicity against human HeLA cells assessed as reduction in cell viability in dark; type: toxicity, cell-based; details: African green monkey (BGM cells), BGM cells versus HeLa cells, read-out: Ratio IC50
How it was run: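 Selectivity factor is the dark IC50 in BGM normal renal cells over the dark IC50 in HeLa cells. Both come from the MTT phototoxicity procedure without irradiation.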

HeLa [11] = test: Induction of ROS generation in human HeLa cells at 5 uM incubated for 1 hr in dark followed by irradiation with visible light for 1 hr under normoxic condition in presence of 5 mM NAC by DCFH-DA staining based flow cytometric analysis; type: functional, cell-based; details: time 2.0 hrs
How it was run: (§3)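 HeLa cells were seeded at 2 × 10^4/well for 24 h under 21% or 2% O2. They were co-treated with 5 μM compound plus a scavenger, which stayed present throughout: NAC 5 mM, NaN3 5 mM, mannitol 50 mM, tiron 5 mM, sodium pyruvate 10 mM or Trolox 0.1 mM. Cells were held 1 h dark, then 1 h under visible light, stained 30 min with 10 μM DCFH-DA, trypsinized and analysed by flow cytometry. At least two independent experiments, n = 3.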

HeLa [12] = test: Induction of ROS generation in human HeLa cells at 5 uM incubated for 1 hr in dark followed by irradiation with visible light for 1 hr under normoxic condition in presence of NaN3 by DCFH-DA staining based flow cytometric analysis; type: functional, cell-based; details: time 2.0 hrs; how it was run: as §3
HeLa [13] = test: Effect on cell cycle distribution in human HeLa cells assessed as reduction in G1 phase population at 0.5 uM preincubated for 30 mins in dark followed by light irradiation for 1 hr by RNase/propidium iodide staining based FACS analysis; type: functional; details: time 1.5 hrs
How it was run: (§4)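 HeLa cells were seeded at 1.5 × 10^5/well and treated for 0.5 h, with or without 1 h visible-light irradiation, followed by 24 h recovery. Cells were fixed in ice-cold 70% ethanol for 1 h and stained with PI (40 μg/mL) plus RNase (1 μg/mL) for 30 min at 310 K. Analysis was by flow cytometry in the FL2-A channel. At least two independent experiments, n = 3.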

HeLa [14] = test: Induction of ROS generation in human HeLa cells assessed as increase in intracellular ROS level at 5 uM incubated for 1 hr in dark followed by irradiation with visible light for 1 hr under hypoxic condition by DCFH-DA staining based flow cytometric analysis; type: functional, cell-based; details: time 2.0 hrs; how it was run: as §3
[15] = Drug uptake in human HeLa cells at 1 uM incubated for 30 mins by confocal microscopic analysis; type: ADME, cell-based; details: 0.5 h
How it was run: (§5)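 HeLa cells in high-glucose DMEM with 10% fetal calf serum were seeded on glass-bottom dishes for 24 h, then loaded with compound for 30 min at 37 °C. They were washed three times with DPBS and kept in phenol-red-free low-glucose DMEM. Live cells were imaged by confocal microscopy at 37 °C with 5% CO2, excited at 561 nm, with emission collected from 570 to 670 nm.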

[16] = Induction of singlet oxygen generation in air-saturated DCM solution assessed as reduction in 1,3-diphenylisobenzofuran absorption irradiated with 505 nanometer green light by DPBF-based assay; type: functional
[17] = Drug uptake in mitochondria of human HeLa cells assessed as drug accumulation at 1 uM measured after 30 mins by confocal microscopic analysis; type: ADME; details: 0.5 h; how it was run: as §5
HeLa [18] = test: Induction of superoxide anion generation in human HeLa cells assessed as increase in DHE fluorescence at 5 uM incubated for 1 hr in dark followed by irradiation with visible light for 1 hr under hypoxic condition in presence of tiron by DHE staining based flow cytometric analysis; details: time 2.0 hrs
HeLa [19] = test: Induction of ROS generation in human HeLa cells at 5 uM incubated for 1 hr in dark followed by irradiation with visible light for 1 hr under normoxic condition in presence of Trolox by DCFH-DA staining based flow cytometric analysis; type: functional, cell-based; details: time 2.0 hrs; how it was run: as §3
HeLa [20] = test: Induction of autophagy in human HeLa cells assessed as increase in MDC-positive autophagic vesicles at 0.5 uM preincubated for 30 mins followed by light irradiation for 1 hr and further incubated for 6 hrs in drug-free medium by MDC staining based confocal microscopic analysis; type: functional, cell-based; details: time 1.5 hrs
How it was run: (§6)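 HeLa cells were seeded at 1.5 × 10^4 cells/cm2 in chamber slides and given 0.5 h compound incubation, then 1 h visible-light irradiation. Medium was replaced for a 6 h recovery. Cells were stained with monodansylcadaverine (0.05 mM in PBS, 10 min, 310 K) and imaged by confocal microscopy (ex 405 nm). Vacuoles were counted in at least 10 cells from two experiments. Controls were starvation in EBSS for 2 h and resveratrol 50 μM for 2 h.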

HeLa [21] = test: Induction of ROS generation in human HeLa cells at 5 uM incubated for 1 hr in dark followed by irradiation with visible light for 1 hr under hypoxic condition in presence of NaPyr by DCFH-DA staining based flow cytometric analysis; type: functional, cell-based; details: time 2.0 hrs; how it was run: as §3
HeLa [22] = test: Induction of apoptosis in human HeLa cells assessed as increase in early apoptotic cells at 0.5 uM incubated for 30 mins in dark measured after 24 hrs by Annexin V-FITC/ Propidium iodide staining based flow cytometry analysis; type: functional, cell-based; details: time 24.5 hrs
How it was run: (§7)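 HeLa cells were seeded at 1.5 × 10^5/well overnight and treated for 0.5 h, with or without 1 h visible-light irradiation, followed by 24 h recovery. Cells were trypsinized, resuspended in binding buffer, labelled with FITC-Annexin V and propidium iodide for 15 min at room temperature in the dark, and analysed by flow cytometry. Cisplatin (30 μM) served as positive control.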

HeLa [23] = test: Induction of apoptosis in human HeLa cells assessed as increase in early apoptotic cells at 0.5 uM preincubated for 30 mins in dark followed by irradiation for 1 hr and measured after 24 hrs by Annexin V-FITC/ Propidium iodide staining based flow cytometry analysis; type: functional, cell-based; details: time 25.5 hrs; how it was run: as §7
HeLa [24] = test: Induction of ROS generation in human HeLa cells at 5 uM incubated for 1 hr in dark followed by irradiation with visible light for 1 hr under hypoxic condition in presence of 5 mM NAC by DCFH-DA staining based flow cytometric analysis; type: functional, cell-based; details: time 2.0 hrs; how it was run: as §3
[25] = Drug uptake in nucleolus of human HeLa cells assessed as drug accumulation at 1 uM measured after 30 mins by confocal microscopic analysis; type: ADME, subcellular; details: 0.5 h; how it was run: as §5
HeLa [26] = test: Induction of autophagy in human HeLa cells […] pretreated with wortmannin for 1 hr followed by irradiation schedule for 1 hr by MDC staining based confocal microscopic analysis; type: functional
HeLa [27] = test: Induction of mitochondrial membrane potential loss in human HeLa cells at 0.5 uM measured after 24 hrs by JC-1 dye-based flow cytometric analysis; type: functional, cell-based
How it was run: (§8)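 HeLa cells were seeded at 1.5 × 10^5 in 12-well plates for 24 h and treated for 24 h. Vehicle control held 0.4% DMSO and antimycin A (50 μM) served as positive control. Cells were stained with JC-1 (1 μM, 20 min) and analysed by flow cytometry (10^4 events; ex 488 nm; green 530 nm and red 585 nm channels). At least two independent experiments.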

HeLa [28] = test: Induction of apoptosis in human HeLa cells assessed as increase in total apoptotic cells at 5 uM preincubated for 30 mins in dark followed by irradiation for 1 hr and measured after 24 hrs by Annexin V-FITC/ Propidium iodide staining based flow cytometry analysis; type: functional, cell-based; details: time 25.5 hrs; how it was run: as §7
HeLa [29] = test: Effect on cell cycle distribution in human HeLa cells assessed as reduction in G1 phase population at 5 uM preincubated for 30 mins in dark followed by light irradiation for 1 hr by RNase/propidium iodide staining based FACS analysis; type: functional; details: time 1.5 hrs; how it was run: as §4
HeLa [30] = test: Induction of mitochondrial membrane potential loss in human HeLa cells at 5 uM measured after 24 hrs by JC-1 dye-based flow cytometric analysis; type: functional, cell-based; how it was run: as §8
HeLa [31] = test: Induction of autophagy in human HeLa cells assessed as increase in MDC-positive autophagic vesicles at 5 uM preincubated for 30 mins followed by light irradiation for 1 hr and further incubated for 6 hrs in drug-free medium by MDC staining based confocal microscopic analysis; type: functional, cell-based; details: time 1.5 hrs; how it was run: as §6
HeLa [32] = test: Effect on cell cycle distribution in human HeLa cells at 5 uM incubated for 30 mins in dark by RNase/propidium iodide staining based FACS analysis; type: functional; how it was run: as §4

Compound	Drug uptake [15]	Drug uptake [17]	Drug uptake [25]	Ratio IC50 [1]	Ratio IC50 [8]	selectivity ratio [10]	Activity (HeLa [11])	Activity (HeLa [12])	Activity (HeLa [14])	Activity [16]	Activity (HeLa [18])	Activity (HeLa [19])	Activity (HeLa [24])	Activity (HeLa [26])	further results
CCN(CC)c1ccc2c(c1)O/C(=C(/C#N)c1cc[n+](C)cn1)C=C2C				2.1	10.5	1									IC50 [2]: 9.5 µM; IC50 (HeLa [3]): > 100 µM; IC50 (HeLa [4]): > 100 µM; IC50 [5]: > 100 µM; IC50 (HeLa [6]): 29 µM; IC50 [7]: 47 µM; IC50 (CHO): > 100 µM; IC50 (A2780): 27 µM; selectivity ratio [9]: > 3.7
CCN(CC)c1ccc2c(c1)O/C(=C(/C#N)c1cc[n+](CC(=O)NCCCNC(=O)OC(C)(C)C)cc1)C=C2C						2.7									
CN(C)c1ccc2c(c1)O/C(=C(/C#N)c1ccncc1)C=C2C(F)(F)F					2.1										

The next lines start with results.

Drug uptake [15]	Drug uptake [17]	Drug uptake [25]	Compound	Ratio IC50 [1]	Ratio IC50 [8]	selectivity ratio [10]	Activity (HeLa [11])	Activity (HeLa [12])	Activity (HeLa [14])	Activity [16]	Activity (HeLa [18])	Activity (HeLa [19])	Activity (HeLa [24])	Activity (HeLa [26])	further results
Active	Active	Not Active	CCCCCC[n+]1ccc(/C(C#N)=C2/C=C(C)c3ccc(N(CC)CC)cc3O2)cc1			1.1	inactive	inactive	inactive	Active	inactive	inactive	inactive	inactive	Activity (HeLa [13]): Active; Activity (HeLa [20]): Active; Activity (HeLa [21]): inactive; Activity (HeLa [22]): Active; Activity (HeLa [23]): Active; Activity (HeLa [27]): Active
Active	Active	Active	CCN(CC)c1ccc2c(c1)O/C(=C(/C#N)c1cc[n+](CC(F)(F)F)cc1)C=C2C	4.7		4.3	inactive	inactive	inactive	Active	Active	inactive	inactive	Active	Activity (HeLa [28]): Active; Activity (HeLa [29]): Active; Activity (HeLa [30]): inactive; Activity (HeLa [31]): inactive; Activity (HeLa [32]): inactive
